Series [1] has as its system methicillin-resistant Staphylococcus aureus (MRSA USA300). Description: MIC by broth microdilution. It counts as cell-based. Particulars: MRSA|USA300, read-out: MIC S. aureus USA300. Put shortly:
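MRSA USA300 was grown overnight at 37 °C on tryptone soy agar, adjusted to 0.5 McFarland, then diluted in cation-adjusted Mueller-Hinton broth to ∼5 × 10^5 CFU ml−1. […] Plates were incubated aerobically at 37 °C for 18–20 h, following CLSI broth microdilution.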
(Dilution methods test growth across graded concentrations, often in twofold steps.)

Series [2] concerns Acinetobacter baumannii AB5075. Description: MIC by broth microdilution. It counts as cell-based. Particulars: AB5075, read-out: MIC A. baumannii AB5075, broth microdilution, 37 °C, 18–20 hours.
For a further series, the system named is MRSA USA300 biofilms. The series is described as follows: Disruption of mature MRSA biofilms. It counts as cell-based, Staphylococcus aureus. Particulars: at 4× MIC.
In the next series the test system is erythrocytes. The series is described as follows: Hemolysis. Particulars: LC lytic concentration 30%. It counts as cell-based.
A further series in a line: MTT cytotoxicity assay. The note with it: human, HEK293 cells (human embryonic kidney cell line). It counts as cell-based.

SMILES strings stand for the structures. In brackets after ≈: the same amount, converted by molar mass.

Broadly, the MIC is the lowest concentration found to suppress growth. In general, IC50 refers to the concentration that gives 50% inhibition. High values mean weaker potency, low ones greater potency.

For `CN[C@H](CC(C)C)C(=O)N[C@H]1C(=O)N[C@@H](CC(N)=O)C(=O)N[C@H]2C(=O)N[C@H]3C(=O)N[C@H](C(=O)N[C@H](C(=O)O)c4cc(O)cc(O)c4-c4cc3ccc4O)[C@H](O)c3ccc(c(Cl)c3)Oc3cc2cc(c3O[C@@H]2O[C@H](CO)[C@@H](O)[C@H](O)[C@H]2O[C@H]2C[C@](C)(N)[C@H](O)[C@H](C)O2)Oc2ccc(cc2Cl)[C@H]1O` [Vancomycin, reference compound], in series [1], the MIC came out at 1 µg/mL (≈ 0.69 µM).

On to `CCNS(=O)(=O)c1ccc(-n2nnc(C(C)=NNC(=N)N)c2C)cc1` [Compound 17, 2-(1-(1-(4-(N-Ethylsulfamoyl)phenyl)-5-methyl-1H-1,2,3-triazol-4-yl)ethylidene)hydrazine-1-carboximidamide], for which the MIC in series [1] and in series [2] was over 64 µg/mL throughout.

On to `CCCCCCCCCNS(=O)(=O)c1ccc(-n2nnc(C(C)=NNC(=N)N)c2C)cc1` [Compound 23, 2-(1-(5-Methyl-1-(4-(N-nonylsulfamoyl)phenyl)-1H-1,2,3-triazol-4-yl)ethylidene)hydrazine-1-carboximidamide], for which, in series [2], the minimum inhibitory concentration (MIC) worked out at 64 µg/mL (≈ 138 µM). For the same molecule, the “percentage of biofilm disruption relative to untreated controls” value with MRSA USA300 biofilms is 70–80%. Also, in the series with erythrocytes, the “Hemolysis LC” value is over 10 mg/mL. Further, the half-inhibitory concentration (IC50) in the series “MTT cytotoxicity assay” worked out at 52.4 µM.

Take `CCCCCCNS(=O)(=O)c1ccc(-n2nnc(C(C)=NNC(=N)N)c2C)cc1` [Compound 20, 2-(1-(1-(4-(N-Hexylsulfamoyl)phenyl)-5-methyl-1H-1,2,3-triazol-4-yl)ethylidene)hydrazine-1-carboximidamide]: the MIC in series [1] and in series [2] was 16 µg/mL (≈ 38 µM) throughout.

For the molecule `CCCCNS(=O)(=O)c1ccc(-n2nnc(C(C)=NNC(=N)N)c2C)cc1` [Compound 18, 2-(1-(1-(4-(N-Butylsulfamoyl)phenyl)-5-methyl-1H-1,2,3-triazol-4-yl)ethylidene)hydrazine-1-carboximidamide], the MIC in series [1] and in series [2] was over 64 µg/mL in each case.

Turning to `CCCCCCCCNS(=O)(=O)c1ccc(-n2nnc(C(C)=NNC(=N)N)c2C)cc1` [Compound 22, 2-(1-(5-Methyl-1-(4-(N-octylsulfamoyl)phenyl)-1H-1,2,3-triazol-4-yl)ethylidene)hydrazine-1-carboximidamide], the MIC in series [1] and in series [2] was 64 µg/mL (≈ 143 µM) each time.

For the origin of these results see article PMC12171725 (RSC Advances, 2025).
